Like-named read-outs stand apart in the source and are kept apart here.
Tests used:
[1] = ACHM-025 pharmacokinetic analysis of murine brain; format: in vivo; conditions: female, NSG, mouse, intraperitoneal, 25 mg/kg
[2] = ACHM-025 tolerability in naïve immunodeficient mice; format: in vivo, mouse; conditions: 25 mg/kg via IP weekly ×3
ALL-11/EV [3] = assay: Ex vivo cytotoxicity assay on ALL-11 PDX empty vector; format: cell-based; conditions: Homo sapiens, 48 h
How it was run: (§1)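 Patient-derived xenograft leukemia cells were cultured ex vivo in AIM V medium at a density optimized for each xenograft (1–5 × 10⁶ cells per mL). ALL-11 cells were lentivirally transduced with AKR1C3 or with empty vector. Viability was read by resazurin or CellTiter-Glo. IC₅₀ was interpolated from nonlinear regression curves, with three biological experiments.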

T-ALL PDX (ALL-31) [4] = assay: In vivo efficacy, conventional study, T-ALL PDX ALL-31 in NSG mice; design: species or system human; conditions: 25 mg/kg IP Days 0, 7, 14
Plasma protein binding [5] = format: in vitro ADME; conditions: mouse
[6] = ACHM-025 pharmacokinetic analysis of murine plasma; format: in vivo; conditions: female, NSG, mouse, ip, 25 mg/kg, across the dose levels 5, 10, 25 mg/kg IP
T-ALL PDX (ALL-8) [7] = assay: In vivo relapsed/refractory therapy comparison; design: species or system human
T-ALL PDX (ALL-8) [8] = assay: In vivo consolidation therapy comparison, ALL-8 in NSG mice; design: species or system human
How it was run: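 ALL-8-engrafted mice received test compound 5 mg/kg IP on Days 0 and 7, alone or with Ara-C and 6-mercaptopurine (each 12.5 mg/kg IP, Days 0–4 and 7–11). Comparators were cyclophosphamide (75 mg/kg IP, Days 0 and 7) and vehicle. Human CD45⁺ in PB was tracked over time. At Day 28, or at event for vehicle, PB, BM and spleen were assessed as % huCD45⁺ of mouse CD45⁺ (3 mice).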

Plasma protein binding [9] = format: in vitro ADME; conditions: human
T-ALL PDX (ALL-8) [10] = assay: Histopathologic analysis of mouse skull and brain to assess tumor burden; format: in vivo, human; conditions: 10 mg/kg IP Days 0, 7, 14
ALL-11/EV [11] = assay: In vivo efficacy against ALL-11/EV in mice; design: species or system human; conditions: 25 mg/kg IP Days 0, 7, 14
How it was run: (§2)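 Mice engrafted with the patient-derived xenograft were dosed IP and their peripheral blood % human CD45⁺ was monitored. An event was defined as huCD45⁺ >25% in PB. Event-free survival of treated and vehicle cohorts was compared as T-C and T/C. Studies used either n = 6 mice per treatment or single-mouse testing (n = 1).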

ALL-11/AKR1C3 [12] = assay: Ex vivo cytotoxicity assay on ALL-11 PDX overexpressing AKR1C3; format: cell-based; conditions: Homo sapiens, 48 h
How it was run: as §1

B-ALL PDXs = assay: Ex vivo cytotoxicity assay; format: cell-based, human
How it was run: as §1

25 T-ALL PDXs = assay: In vivo single mouse trial; design: species or system human; conditions: 25 mg/kg IP Days 0, 7, 14
T-ALL PDX (ALL-8) [13] = assay: In vivo dose response study, conventional, T-ALL PDX ALL-8 in NSG mice; design: species or system human
T-ALL PDX (ALL-8) [14] = assay: Minimal residual disease; format: in vivo, human; conditions: not within the quantitative range of the assay
[15] = Preliminary tolerability studies in cynomolgus monkeys; format: in vivo, cynomolgus monkey
ALL-11/AKR1C3 [16] = assay: In vivo efficacy against ALL-11/AKR1C3 in mice; design: species or system human; conditions: 25 mg/kg IP Days 0, 7, 14
How it was run: as §2

T-ALL PDXs = assay: Ex vivo cytotoxicity assay; format: cell-based, human
How it was run: as §1

T-ALL PDX (ALL-8) [17] = conditions: OBI-3424 2.5 mg/kg, PR-104 200 mg/kg; cited from earlier work
T-ALL PDX (ALL-31) [18] = conditions: OBI-3424 2.5 mg/kg, PR-104 200 mg/kg; cited from earlier work
[19] = ACHM-025 10 mg/kg IP Days 0, 7, 14, nelarabine 125 mg/kg IP Days 0–4, 14–18, alone or combined

CN1CCN(S(=O)(=O)c2cc([N+](=O)[O-])ccc2N(CCOS(C)(=O)=O)CCOS(C)(=O)=O)CC1 [ACHM-025, ((2-((4-methylpiperazin-1-yl)sulfonyl)-4-nitrophenyl)azanediyl)bis(ethane-2,1-diyl) dimethanesulfonate]
concentration at 0.25 h [1]: 0.14 µM | Tolerability [2]: well tolerated | IC50 (ALL-11/EV [3]): 1.26 µM | Median EFS (T-ALL PDX (ALL-31) [4]): > 332 days | human leukemia cells in the murine peripheral blood (PB) (T-ALL PDX (ALL-31) [4]): < 1% | mice that did not relapse over the >300-day observation period following the last treatment (T-ALL PDX (ALL-31) [4]): 3 out of 5 | time for which human leukemia cells in PB <1% was maintained (T-ALL PDX (ALL-31) [4]): 10 consecutive weeks | fraction unbound at 5 µmol/L (Plasma protein binding [5]): 0.569 | Cmax ([6]; Cmax): 1.6 to 9.3 µM | AUC(0-inf) ([6]; total plasma exposure (AUC0-inf)): 500 to 3300 nM·h | human leukemia cells in the BM at Day 28 by flow cytometry (T-ALL PDX (ALL-8) [7]): no detectable human leukemia cells | EFS (median event free survival) (T-ALL PDX (ALL-8) [7]; [19]): 207 days | ORM (T-ALL PDX (ALL-8) [7]; [19]): MCRs | T-C (T-ALL PDX (ALL-8) [7]; [19]): 198 days | T/C (T-ALL PDX (ALL-8) [7]; [19]): 22.5 days | human leukemia levels in the PB, BM and spleen at Day 28 (T-ALL PDX (ALL-8) [8]; ACHM-025 5 mg/kg IP Days 0, 7): undetectable levels | human leukemia cells in the murine PB (T-ALL PDX (ALL-8) [8]; ACHM-025 5 mg/kg IP Days 0, 7, for six consecutive weeks): < 1% | fraction unbound at 5 µmol/L (Plasma protein binding [9]): 0.646 | leukemic infiltration of the calvarial bone marrow at Day 28 (H&E, TdT) (T-ALL PDX (ALL-8) [10]): no observable leukemic infiltration | Treated EFS (ALL-11/EV [11]): 49.1 days | IC50 (ALL-11/AKR1C3 [12]): 0.0131 µM | IC50 (B-ALL PDXs; Homo sapiens, 48 h, read-out: Median IC50, median of 6 B-ALL PDXs, 48 h): 0.84 µM | PDXs that did not reach event during the 250 day monitoring period following the final treatment (25 T-ALL PDXs): 7/25 | ORM (T-ALL PDX (ALL-8) [13]; 10 mg/kg IP Days 0, 7, 14): MCRs | ORM (T-ALL PDX (ALL-8) [13]; 15 mg/kg IP Days 0, 7, 14): MCRs | ORM (T-ALL PDX (ALL-8) [13]; 25 mg/kg IP Days 0, 7, 14): MCRs | mice with no detectable human leukemia cells in the PB at 250 days after the last treatment (T-ALL PDX (ALL-8) [13]; 25 mg/kg IP Days 0, 7, 14): 5 out of 6 | human leukemia cells in the PB, BM, spleen, kidney or liver at Day 28 (T-ALL PDX (ALL-8) [13]; any of the three doses (10, 15 or 25 mg/kg)): no detectable human leukemia cells | MRD in BM samples at Day 28 (PCR-based assay) (T-ALL PDX (ALL-8) [14]): MRD positive | single dose-limiting toxicity ([15]; 0.6 mg/kg): neutropenia | all other hematological, clinical chemistry, urinalysis and histopathology parameters ([15]; 2.0 mg/kg, the highest dose tested): within normal range | well tolerated doses ([15]; preliminary studies): ≤ 0.5 mg/kg | Treated EFS (ALL-11/AKR1C3 [16]): 104 days | IC50 (T-ALL PDXs; Homo sapiens, 48 h, read-out: Median IC50, median of 6 T-ALL PDXs, 48 h): 0.029 µM

COc1nc(N)nc2c1ncn2[C@@H]1O[C@H](CO)[C@@H](O)[C@@H]1O [Nelarabine, nelarabine, reference compound]
EFS (median event free survival) (T-ALL PDX (ALL-8) [7]; [19]): 28.4 days | T-C (T-ALL PDX (ALL-8) [7]; [19]): 19.1 days | T/C (T-ALL PDX (ALL-8) [7]; [19]): 3.1 days | human leukemia levels in the PB, BM or spleen at Day 28 (T-ALL PDX (ALL-8) [7]; nelarabine 125 mg/kg IP Days 0–4, 14–18): did not significantly decrease

CS(=O)(=O)OCCN(CCBr)c1c(C(=O)NCCO)cc([N+](=O)[O-])cc1[N+](=O)[O-] [PR-104A, reference compound]
IC50 (B-ALL PDXs; read-out: Median IC50, median of B-ALL PDXs): 26.6 µM | IC50 (T-ALL PDXs; read-out: Median IC50, median of T-ALL PDXs): 1.8 µM

CS(=O)(=O)OCCN(CCBr)c1c(C(=O)NCCOP(=O)(O)O)cc([N+](=O)[O-])cc1[N+](=O)[O-] [PR-104]
delay of leukemia progression (T-ALL PDX (ALL-8) [17]): 54.3 days | delay of leukemia progression (T-ALL PDX (ALL-31) [18]): 44.4 days

— publication PMC11542020 (Blood Cancer Journal, 2024)
